Only some compounds are listed: those with a hit (about 0.83% of all), similar ones and a draw of the others.
FXIIa mix inh – blocks human factor XIIa in pooled compound mixtures. P00748. purified FXIIa, fluorogenic substrate. inhibition, % at 5 µM. hit rate 0.2% among 62,000;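 note: 0% = enzyme without compound and 100% = no enzyme blank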
AP complement – alternative pathway complement inhibition, orthogonal assay. Human serum alternative complement pathway, LPS-coated ELISA, C3 deposition; tested in compound mixtures. inhibition, % at 5 µM. hit rate 0.08% among 62,000. AID 1235;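 active = inhibition above 30% in each of the two pooled mixtures holding the compound, so the lower value exceeds 30%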;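 note: 0% = serum in Mg-EGTA without compound and 100% = EDTA serum blank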
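Test system: human serum alternative complement pathway, C3 deposition on LPS-coated wells; also added: Plate-bound LPS; doses: 5 µM per compound in ten-compound mixtures; schedule: 1 h at 37 °C; detection: Anti-C3 ELISA, OD 450 nm; evaluation: percent inhibition of C3 deposition onto LPS; repeats: two pool placements per compound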
CatG inh – cathepsin G (human) inhibition; P08311; purified enzyme, AMC-tetrapeptide fluorescence, pooled mixtures; inhibition, % at 5 µM (by protocol); hit rate 0.2% among 62,000; AID 581;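 active = inhibition above 20% in each of the two mixture wells holding the compound; inactive = inhibition of 20% or less in either well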;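 note: 0% = enzyme control without mixture and 100% = blank lacking enzyme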
FXIa inh mix – blocks human factor XIa in pooled compound mixtures. P03951. purified FXIa, fluorogenic substrate. inhibition, % at 5 µM. hit rate 0.19% among 62,000. AID 680;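 note: each value is inhibition by a whole ten-compound pool holding the compound; 0% = enzyme with no mixture and 100% = wells lacking enzyme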
Target sequence (P03951 19-387 limits assumed): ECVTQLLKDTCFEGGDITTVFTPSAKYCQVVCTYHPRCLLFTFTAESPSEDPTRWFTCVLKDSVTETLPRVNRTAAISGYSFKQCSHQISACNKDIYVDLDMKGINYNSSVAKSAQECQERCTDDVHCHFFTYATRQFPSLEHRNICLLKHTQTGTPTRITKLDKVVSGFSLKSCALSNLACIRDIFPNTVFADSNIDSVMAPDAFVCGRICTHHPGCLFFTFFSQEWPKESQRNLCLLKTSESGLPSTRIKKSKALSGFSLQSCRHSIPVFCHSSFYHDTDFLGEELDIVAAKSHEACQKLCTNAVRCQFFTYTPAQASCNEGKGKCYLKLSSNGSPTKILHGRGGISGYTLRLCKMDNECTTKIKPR
Target sequence (P03951 388-625 limits assumed): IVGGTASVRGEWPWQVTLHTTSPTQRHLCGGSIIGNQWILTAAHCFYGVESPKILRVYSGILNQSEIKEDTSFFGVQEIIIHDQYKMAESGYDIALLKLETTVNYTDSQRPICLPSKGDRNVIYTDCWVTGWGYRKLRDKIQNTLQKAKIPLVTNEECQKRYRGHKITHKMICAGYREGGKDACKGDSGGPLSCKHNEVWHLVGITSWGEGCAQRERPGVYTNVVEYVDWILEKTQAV
Ec RNAP inh – Escherichia coli RNA polymerase inhibition | E. coli RNA polymerase, fluorescence transcription assay | inhibition, %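 (tested at 10 µM)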 | hit rate 0.2% among 62,000; in the data active = inhibition above about 20%;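 note: 0% = enzyme without compound and 100% = no enzyme blank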
C1s inh – blocks human complement C1s protease activity | P09871 | purified C1s, fluorogenic AMC substrate, pooled mixtures | mean inhibition % of two 10-compound mixtures (active compounds read high), % at 5 µM (by protocol) | hit rate 0.16% among 62,000;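 active = inhibition above 20% in each of the two 10-compound mixture wells holding the compound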;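 note: 0% = enzyme wells lacking compound mixture and 100% = no-enzyme blank wells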
* marks the source's active call; other numbers are inactive results. Cut-off read from the data, not from the text of the source, unless noted: active = inhibition above about 20% (passing the limit was not always enough); inactive = the rest.

Screening Cc1nc(CNS(=O)(=O)c2cc(C)c(C)cc2C)cs1 returned FXIIa mix inh -6, AP complement 8, CatG inh 7, FXIa inh mix 8, Ec RNAP inh 14 and C1s inh 57*.
For COc1ccc(CCN2C(=O)CC(N3CCN(c4ccccn4)CC3)C2=O)cc1OC (centres undefined) the results were FXIIa mix inh 39, AP complement 33*, CatG inh 8, FXIa inh mix 6, Ec RNAP inh -12 and C1s inh 3.
CCCn1c(SCC(=O)Nc2nc3c(s2)CCCC3)nc2c1c(=O)n(C)c(=O)n2C was read as FXIIa mix inh 3, AP complement -9, CatG inh -2, FXIa inh mix 3, Ec RNAP inh 55* and C1s inh -6.
For Cn1c2c(c(=O)n(C)c1=O)C(c1cc3c(cc1Br)OCO3)CC(=O)N2 (centres undefined) the results were FXIIa mix inh 6, AP complement 32*, CatG inh 11, FXIa inh mix 5, Ec RNAP inh 5 and C1s inh 18.
O=C(Nc1ccccc1C(=O)N1CCOCC1)c1ccncc1 was read as FXIIa mix inh 10, AP complement 5, CatG inh 8, FXIa inh mix 8, Ec RNAP inh 6 and C1s inh 10.
For CCCCn1c(=NC(=O)c2ccc3c(c2)OCO3)c(C#N)cc2c(=O)n3cccc(C)c3nc21 the results were FXIIa mix inh 3, AP complement 16, CatG inh 5, FXIa inh mix -3, Ec RNAP inh 1 and C1s inh -3.
CCOC(=O)c1c(C)[nH]c(C(=O)COC(=O)C2CC2C)c1C (centres undefined) was read as FXIIa mix inh 6, AP complement 2, CatG inh 17, FXIa inh mix 27*, Ec RNAP inh 8 and C1s inh 13.
Screening CCC(=O)Nc1ccc(NC(=O)CSc2nnnn2C(C)C)cc1 returned FXIIa mix inh 1, AP complement 2, CatG inh 16, FXIa inh mix 27*, Ec RNAP inh 12 and C1s inh 15.
O=c1cc(N2CCc3ccccc3C2)[nH]c(=O)n1C1CCCCC1 was read as FXIIa mix inh 35*, AP complement 7, CatG inh 3, FXIa inh mix 2, Ec RNAP inh 10 and C1s inh -84.
Screening Cc1cc(NC(=O)c2cc3ncc(Br)cn3n2)no1 returned FXIIa mix inh -15, AP complement -4, CatG inh -9, FXIa inh mix 9, Ec RNAP inh -3 and C1s inh 1.
`Cc1nn(C)c(C)c1NC(=O)c1ccnn1C` gave FXIIa mix inh 1, AP complement 23, CatG inh 15, FXIa inh mix 7, Ec RNAP inh 8 and C1s inh 21*.
For c1ccc(-c2n[nH]c(-c3ccccn3)n2)nc1 the results were FXIIa mix inh -2, AP complement 4, CatG inh 0, FXIa inh mix 7, Ec RNAP inh 22* and C1s inh -7.
CCS(=O)(=O)N1Cc2ccccc2CC1C(=O)OCC(=O)Nc1ccc(C)cc1 (centres undefined) was read as FXIIa mix inh -17, AP complement 7, CatG inh -3, FXIa inh mix -3 and C1s inh -2.
Screening COc1ccc(NC(=O)C2CCN(S(=O)(=O)c3ccc(C)cc3)CC2)cc1OC returned FXIIa mix inh -15, AP complement 0, CatG inh -9, FXIa inh mix 5, Ec RNAP inh -3 and C1s inh -21.
Screening CCc1nnc(NC(=O)C2CCN(C(=O)NC3CCCCC3)CC2)s1 returned FXIIa mix inh 4, AP complement 34*, CatG inh 4, FXIa inh mix 2, Ec RNAP inh -4 and C1s inh 1.
CC(C)(C)Sc1nc(O)cc(=O)[nH]1 was read as FXIIa mix inh 5, AP complement 34*, CatG inh 7, FXIa inh mix -1, Ec RNAP inh 1 and C1s inh -5.
`CCOC(=O)c1[nH]c(C)c(C(=O)OCC)c1C` gave FXIIa mix inh -17, AP complement 5, CatG inh -11, FXIa inh mix -5, Ec RNAP inh 9 and C1s inh -84.
O=C(NC1CCS(=O)(=O)C1)c1c(NC(=O)C2COc3ccccc3O2)sc2c1CCCC2 (centres undefined) was read as FXIIa mix inh 12, AP complement -12, CatG inh 5, FXIa inh mix 9, Ec RNAP inh 32* and C1s inh 23.

Bioassay records deposited in PubChem by PCMD.
